Test results: paper PMC11629119 (Pharmacology Research & Perspectives, 2024)
“And” between values parts separate entries of the source, which are not always exact repeats. Identical values can stand only once. “Also recorded” adds a separate entry of the source. Marks after values point to notes of the source that are not given here.

Key:
[1] = system: 2D HepaRG; assay: Cell viability assay; type: cell-based; conditions: Homo sapiens
Summary of the method: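 HepaRG seeded at 2.25 × 10⁵ cells/cm² in 96-well plates 7 days before exposure; plates gas-permeable sealed. Ranges: glycol ethers 10–1000 mM, metabolites 1–25 mM, ethanol 1–600 mM. Highest-concentration solutions neutralised to pH 7.4 with NaOH, filter-sterilised. ATP by CellTiter-Glo luminescence at 48 h and 7 days, as % untreated control. EC50 calculated. N = 3–4 biological repeats, triplicates.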

[2] = Data derived from Pubchem ref PubChem (nih.gov); cited from earlier work
[3] = system: 3D HepaRG; assay: Cell viability assay; type: cell-based, human; conditions: for higher toxicity of metabolite compared to its solvent (EC50, 3D HepaRG): 2‐MPA vs β‐PGME, 2‐MAA vs EGME; for EC50: Homo sapiens, HepaRG
Summary of the method: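 HepaRG spheroids formed from 3000 cells/well in U-bottom plates, 7 days pre-exposure. Dosing: half the medium replaced with twofold-concentrated compound; plates gas-permeable sealed. Ranges: glycol ethers 10–1000 mM, acid metabolites 1–25 mM, ethanol 1–600 mM; top solutions neutralised to pH 7.4, filtered. ATP by CellTiter-Glo luminescence at 48 h and 7 days, % of untreated control. EC50 calculated. N = 3–4 biological repeats, triplicates.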

[4] = TK model parameter; ref Devanthéry et al. [20]; cited from earlier work
[5] = TK model parameter; ref Kerns et al. [54]; cited from earlier work
[6] = system: 3D HepaRG; assay: Albumin ELISA assay in 3D HepaRG supernatant; type: cell-based, human; conditions: 3D HepaRG exposed to 16 mM APAP for 48 h; untreated 78.4 ± 22.9 ng/mL
[7] = system: human hepatocytes; conditions: EGME; cited from earlier work
[8] = system: ALDH2; assay: Gene expression q‐RT‐PCR in HepaRG, ALDH2; type: cell-based, human; conditions: 7‐day exposure
Summary of the method: (§1)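 HepaRG seeded at 2.25 × 10⁵ cells/cm² in 96-well plates for 7 days. RNA extracted with Qiazol/TRIzol plus glycogen. Reverse transcription with M-MLV and oligo dT. TaqMan probe qPCR program: 95°C 10 min, then 40 cycles of 95°C 15 s and 60°C 1 min.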

[9] = system: human hepatocytes; conditions: EGME, from reported Km and Vmax applying the scaling factors of this study
[10] = system: ADH1C; assay: Gene expression q‐RT‐PCR in HepaRG, ADH1C; type: cell-based, human; conditions: 7‐day exposure
Summary of the method: as §1

[11] = used for β‐PGME to PG in TK model; ref Gargas et al. [55]; cited from earlier work
[12] = system: CYP2E1; assay: Gene expression q‐RT‐PCR in HepaRG, CYP2E1; type: cell-based, human; conditions: 7‐day exposure
Summary of the method: as §1

[13] = system: ADH / ALDH in human liver S9 fraction; assay: Inhibition of 2‐MPA formation in S9 incubations; type: biochemical; conditions: 5 mM β‐PGME, S9, NAD+ only, 45 min
Summary of the method: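 Human liver S9 (2 mg/mL) in 100 mM potassium phosphate pH 7.4, 3 mM MgCl₂. Substrate 5 mM, chosen below ADH saturation; NAD⁺ as sole cofactor. ADH inhibitor at 50 μM or ALDH inhibitor at 10 μM, final. 5 min preincubation; cofactor starts reaction; 45 min, 37°C, 300 rpm. Stopped with ice-cold acetonitrile. Acid metabolite by HPLC-MS/MS. N = 3, duplicates. One-way ANOVA/Dunnett versus control.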

[14] = plasma binding; measured data derived from literature ref 32; cited from earlier work
[15] = S9 fraction incubation, Michaelis–Menten kinetics β‐PGME to 2‐MPA; type: in vitro ADME, human; conditions: human, human liver S9 fraction, pH 7.4
Summary of the method: (§2)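 Human liver S9 (2 mg/mL), 100 mM phosphate pH 7.4, 3 mM MgCl₂, substrate 0.1–8 mM; 1 mM NAD⁺ plus 1 mM NADPH start the reaction after 5 min preincubation. 45 min, 37°C; cofactor-free controls; acetonitrile stop. Metabolite by HPLC-MS/MS. Km/Vmax by nonlinear Michaelis–Menten fit; CLint = Vmax/Km. Scaled via physiological factors; well-stirred model (QH 20.7 mL/min/kg, fu,inc by Hallifax–Houston). N = 3, duplicates.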

[16] = system: human liver subcellular fraction (S9); assay: as above; type: in vitro ADME
Summary of the method: as §2

[17] = cited from earlier work
[18] = S9 fraction incubation, solvent loss and metabolite formation; type: in vitro ADME, human; conditions: human, human liver S9 fraction; for microsomal CLint at 700 μM: pH 7.4, CLint, in vitro, S9, measured, 700 μM β‐PGME; for CLint scaled at 700 μM: pH 7.4, Predicted CL int, in vivo
Summary of the method: (§3)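 S9 2 mg/mL, 100 mM phosphate pH 7.4, 3 mM MgCl₂, 1 mM NAD⁺/NADPH; substrate 700 μM, 37°C. Aliquots at 1, 12, 23, 34, 45 min quenched with 2 volumes ice-cold acetonitrile; cofactor-free controls. Elimination or formation constant from slope of ln % parent remaining or ln metabolite versus time; CLint = k × volume / S9 protein. Scaled to CLh with well-stirred model. N = 3, duplicates.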

[19] = system: human liver subcellular fraction (S9); assay: as above; type: in vitro ADME; conditions: for In vitro predicted hepatic organ clearance (CL h), CLmetMPA: measured; for Predicted CL h: well‐stirred liver model
Summary of the method: as §3

[20] = system: 3D HepaRG; assay: Metabolite formation in the 3D HepaRG liver model; type: in vitro ADME, human; conditions: 3D HepaRG, metabolite formation
Summary of the method: (§4)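 HepaRG spheroids (79 per well, 2772 cells each) formed 7 days in ultra-low-attachment micro-arrays. Substrate added as threefold concentrate to 5 mM final; 37°C, 5% CO₂, sealed. Supernatant sampled at 1, 15, 30, 45 min and 1, 6, 24 h, acetonitrile-quenched. Metabolite by HPLC-MS/MS. Formation constant from ln concentration versus time over 60 min; CLint per million cells. fu,inc by Kilford method (1.46 × 10⁶ cells/mL); well-stirred CLh. N = 3.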

[21] = Metabolite formation in the 3D HepaRG liver model; type: in vitro ADME, human; conditions: human, 3D HepaRG spheroids
Summary of the method: as §4

[22] = β‐PGME → 2‐MPA, S9 2 mg/mL, 45 min

COCC(=O)O [2‐MAA, 2‐Methoxyacetic acid, reference compound]
EC50 ([1]; 48 h): 31 mM
EC50 ([1]; 168 h): 16 mM
logP [2]: −0.30
higher toxicity of metabolite compared to its solvent (EC50, 3D HepaRG) [3]: ~50 fold
EC50 ([3]; 48 h): 11 mM
EC50 ([3]; 168 h): 9 mM

COC(C)C(=O)O (stereo not drawn) [2‐MPA, 2‐Methoxypropionic acid]
EC50 ([1]; 48 h): 81 mM
EC50 ([1]; 168 h): 34 mM
higher toxicity of metabolite compared to its solvent (EC50, 3D HepaRG) [3]: approximately fourfold; also recorded: approximately four times lower
EC50 ([3]; 48 h): 46 mM
EC50 ([3]; 168 h): 26 mM
Urinary excretion rate of 2‐MPA (KMPA) [4]: 0.09 h⁻¹
Permeability coefficient (BBB) (PeMPA) [5]: 100 ×10⁻⁶ cm/s

CC(=O)Nc1ccc(O)cc1 [APAP, acetaminophen]
albumin secretion (albumin concentration in medium) [6]: 1.78 ± 0.68 ng/mL

COCCO [EGME, 2‐Methoxyethanol]
V max [7]: 61.3 nmol/h/10^6 cells
logP [2]: −0.80
expression of ALDH2 [8]: not induced
calculated in vitro CLint [9]: 0.62 µL/min/mg
expression of ADH1C [10]: not induced
Kinetic constant EGME → EG (ethylene glycol) (CLmetPG) [11]: 5 mL/min/kg
expression of CYP2E1 [12]: not induced

c1ccc(-c2ccc3nc(-c4ccccc4)cn3c2)cc1 [GA11, 2,6‐diphenylimidazo[1,2‐a]pyridine]
2‐MPA formation compared to control incubations ([13]; 10 μM GA11 (ALDH inhibitor)): significantly reduced

COCC(C)O (stereo not drawn) [PGME, 1‐Methoxypropan‐2‐ol]
logP [2]: −0.49 −0.49
EC50 ([3]; 168 h): 96 mM
expression of ALDH2 [8]: not induced
fu,b [14]: 0.540 ^c 0.540 ^c
expression of ADH1C [10]: not induced
expression of CYP2E1 [12]: not induced

CCO [ethanol]
expression of ALDH2 [8]: not induced
expression of ADH1C [10]: not induced
expression of CYP2E1 [12]: not induced

Cc1cn[nH]c1 [fomepizole, 4‐methyl pyrazole]
2‐MPA formation compared to control incubations ([13]; 50 μM fomepizole (ADH inhibitor)): significantly reduced

COC(C)CO (stereo not drawn) [β‐PGME, 2‐Methoxypropan‐1‐ol]
logP [2]: −0.49 −0.49
EC50 ([3]; 168 h): 86 mM
CLint scaled [15]: 0.6 ± 0.09 mL/min/kg
microsomal CLint [15]: 0.19 ± 0.03 µL/min/mg
Predicted CL h ([16]; S9, calculated (Vmax/Km), well‐stirred liver model): 0.36 ± 0.05 mL/min/kg
In vitro predicted hepatic organ clearance (CL h), CLmetMPA ([16]; S9, metabolite formation, calculated (V max/K m)): 0.36 mL/min/kg
K m [16, 22]: 5.572 ± 2.171 mM
V max [16, 22]: 1.04 ± 0.28 nmol/min/mg
fu,b [14]: 0.540 ^c 0.540 ^c
excretion of conjugated β‐PGME [17]: 3%
β‐PGME excreted as 2‐MPA ([17]; published rat studies): more than 60%
microsomal CLint at 700 μM ([18]; metabolite formation): 40.9 ± 5.19 µL/min/mg
microsomal CLint at 700 μM ([18]; solvent loss): 3.8 ± 2.14 µL/min/mg
CLint scaled at 700 μM ([18]; S9, metabolite formation): 127 ± 16.1 mL/min/kg
CLint scaled at 700 μM ([18]; S9, solvent loss): 11.8 ± 6.67 mL/min/kg
In vitro predicted hepatic organ clearance (CL h), CLmetMPA ([19]; S9, metabolite formation): 16.4 mL/min/kg
Predicted CL h ([19]; S9, metabolite formation): 16.4 ± 0.47 mL/min/kg
In vitro predicted hepatic organ clearance (CL h), CLmetMPA ([19]; S9, solvent loss): 5 mL/min/kg
Predicted CL h ([19]; S9, solvent loss): 5.00 ± 2.52 mL/min/kg and 5.03 ± 2.52 mL/min/kg
clearance ranking based on in vitro predicted CLh values ([19]; overall generated CLh values (S9 and 3D HepaRG), reported clearance rankings): low to medium clearance compound
In vitro predicted hepatic organ clearance (CL h), CLmetMPA ([20]; measured): 9.07 mL/min/kg
Predicted CL h ([20]; well‐stirred liver model): 9.07 ± 0.44 mL/min/kg
CLint scaled at 5 mM [21]: 28.2 ± 2.5 mL/min/kg
hepatocyte CLint at 5 mM [21]: 9.34 ± 0.83 µL/min/1e6 cells
microsomal CLint at 5 mM [21]: 9.62 ± 0.85 µL/min/mg
